# In the array DNA melting data of Ke et al. (doi:10.1101/2024.01.08.574731):
# Tests used:
# [1] = folding enthalpy; higher = less favourable; fluorescence melt of hairpins on a sequencing array, two-state fit; conditions: sodium 0.088 M
# How it was run: (§1)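 Melting temperature and folding enthalpy were derived from bootstrapped two-state fits. The fitted temperatures were raised by 9.35 °C to agree with UV melts, and four replicates were combined by inverse variance. The underlying data were Cy3 fluorescence images of library hairpins, with annealed Cy3 and quencher oligos, on a sequenced MiSeq flow cell in 50 mM Na-HEPES pH 8.0, 25 mM NaCl, taken in 2.5 °C steps up to 60 °C, normalised to pre-quench Cy3 and to control constructs.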
# [2] = melting temperature; fluorescence melt of hairpins on a sequencing array, two-state fit, raised by 9.35 °C to match UV melts; conditions: sodium 0.088 M
# How it was run: as §1
Sequence,folding enthalpy [1],Tm [2]
GGCTTAGAAATAAGCC ((((((....)))))),-33.4 kcal/mol,55.4 °C
GCAAAGCGAAAGCATGGC ((.(.((....)).).)),-10.3 kcal/mol,38.3 °C
GCAGTACGAAAGTATGC (((.(((....)))))),-31.3 kcal/mol,48.4 °C
GTCAAGGGAAACCTTGGC (.(((((....))))).),-33.1 kcal/mol,49.4 °C
GTGACATCGAAAGATCAC (((..(((....)))))),-16.2 kcal/mol,33 °C
GTGTACGGAAACGTACGC (.(((((....))))).),-20.6 kcal/mol,55.1 °C
GGTTGGGGAAACCTAACC ((((.((....)).)))),-32.4 kcal/mol,48 °C
GTCAGCGGAAACACTGAC (((((.(....).))))),-40.7 kcal/mol,47.2 °C
GTACGCGAAAGCGCTTAC ((((((....)))..))),-9.36 kcal/mol,29.4 °C
CGCGGAGCGGTCCGCG ((((((....)))))),-15.8 kcal/mol,50.5 °C
GCATGCGAAAGCACTGC ((((((....))).))),-22.3 kcal/mol,51.3 °C
GGGTGAGGAAACTCGCCC (((.(((....))).))),-34 kcal/mol,57.4 °C
GTGTTTCGAAAGAAGCAC (((.(((....))).))),-38.1 kcal/mol,51 °C
GCATTCGAAAGAAATGC ((((((....))).))),-30.4 kcal/mol,49 °C
GTGGGCGCGAAAGCGCAC (((..(((....)))))),-16.4 kcal/mol,67.9 °C
GCTGACGAAAGTCTCAGC ((((((....)))..))),-20.9 kcal/mol,40.9 °C
GATCAGGGCACTGATC ((((((....)))))),-37.2 kcal/mol,59.8 °C
GCTCATCCGAAAGGAAGC (((..(((....)))))),-11.2 kcal/mol,29.8 °C
GACAGGGCGAAAGCCGTC (((..(((....)))))),-14.1 kcal/mol,49.6 °C
GCTGTTACGAAAGTAAGC (((..(((....)))))),-21.1 kcal/mol,37.8 °C
GATCAGGCGGCTGATC ((((((....)))))),-47.8 kcal/mol,53.2 °C
GATCCGTTATCGGATC ((((((....)))))),-36 kcal/mol,59.2 °C
GCACGAACGAAAGTTTGC (((..(((....)))))),-17.1 kcal/mol,33.5 °C

Sequence,folding enthalpy [1],Tm [2]
GATCCTGCAAGGATC ((((((...)))))),-39.6 kcal/mol,68.5 °C
GCGGGCGGCCGC ((((....)))),-42 kcal/mol,59.1 °C
GAGCTACGAAAGTACTC (((.(((....)))))),-21.3 kcal/mol,39.1 °C
GAATCCCGAAAGGGGTTC (((.(((....))).))),-33.9 kcal/mol,58.1 °C
GGAAGGGGAAACCCCTCC (((.(((....))).))),-21.1 kcal/mol,45 °C
GATCCCACCGGGATC ((((((...)))))),-28.9 kcal/mol,66.7 °C
GATCCCACGCGGGATC ((((((....)))))),-30.7 kcal/mol,63.3 °C
GTTCGCGGAAACGTGAAC ((((.((....)).)))),-37.7 kcal/mol,56.8 °C
GATCTATGCCTAGATC ((((((....)))))),-33.3 kcal/mol,41 °C
GGAAGACGAAAGTCTCC (((.(((....)))))),-20.9 kcal/mol,52.3 °C
GCCATGCGAAAGCGTAGC ((.(.((....)).).)),-11.2 kcal/mol,37 °C
GTAGGACGAAAGTCTTAC (((.(((....))).))),-26.2 kcal/mol,47.7 °C
GGTGTCGAAAGACGACC ((((((....))).))),-19.9 kcal/mol,52.6 °C
GCTTGCGGAAACGCAGGC ((.((((....)))).)),-35.1 kcal/mol,62.8 °C
GCTGCTCGAAAGAGAGC (((.(((....)))))),-20.5 kcal/mol,48 °C
GATCCCGTGCGGGATC ((((((....)))))),-35.8 kcal/mol,66.3 °C
GTGCTGGGAAACTAGCAC (((((.(....).))))),-41.3 kcal/mol,54.3 °C
GATCGTCTACACGATC ((((((....)))))),-39.8 kcal/mol,53.9 °C
GCACGCCGAAAGGCCTGC (((.(((....))).))),-23.2 kcal/mol,48.8 °C
GTGACGGGAAACCGTTAC ((.((((....)))).)),-22.2 kcal/mol,51.9 °C
GAGTTACCGAAAGGTCTC (((..(((....)))))),-16.9 kcal/mol,29.4 °C
GCCTCGCGAAAGCGACGC ((.((((....)))).)),-16.5 kcal/mol,52.6 °C
GATCACGCCCGTGATC ((((((....)))))),-39.8 kcal/mol,60.6 °C

Sequence,folding enthalpy [1],Tm [2]
GTGGTTCCGAAAGGACAC (((..(((....)))))),-17.3 kcal/mol,40 °C
GTTCTCGAAAGAGTAAAC ((((((....)))..))),-12.5 kcal/mol,27.9 °C
GTAGTTCGAAAGAATTAC (((.(((....))).))),-26.8 kcal/mol,42.4 °C
GTATTTCGAAAGAACTAC (((.(((....))).))),-19.2 kcal/mol,31.7 °C
GAGCTAGCGAAAGCTCTC (((..(((....)))))),-17 kcal/mol,45.3 °C
GGCTCACCGAAAGGTGCC (((..(((....)))))),-10.9 kcal/mol,39.6 °C
GCCCGGCGAAAGCCGGC (((.(((....)))))),-6.9 kcal/mol,65.7 °C
GGTCAGGGAAACCTGGCC ((.((((....)))).)),-42.2 kcal/mol,57.5 °C
GCTGGAGGAAACTCTAGC (((.(((....))).))),-40.4 kcal/mol,48.4 °C
ATCAGTGAAAAATCACTGAA ....................,-20.6 kcal/mol,31.9 °C
GCTGGGGGAAACCCTAGC (((.(((....))).))),-36.2 kcal/mol,53.2 °C
GCACTACCGAAAGGTTGC (((..(((....)))))),-15.9 kcal/mol,39.6 °C
GGAAATCGAAAGATGTCC (((.(((....))).))),-29 kcal/mol,40.9 °C
GCGGTGCCGAAAGGCCGC (((..(((....)))))),-19.4 kcal/mol,62.3 °C
GCGACTGGAAACAATCGC ((((.((....)).)))),-40.4 kcal/mol,45.5 °C
GGGGGCGAAAGCCTACCC ((((((....)))..))),-15 kcal/mol,49.8 °C
GGCCTCCGAAAGGAAGCC (((.(((....))).))),-40.9 kcal/mol,55.5 °C
GTCAAGCGAAAGCTCGAC (((.(((....))).))),-30.3 kcal/mol,49.7 °C
GGACCGGGAAACTGGTCC (((((.(....).))))),-44.9 kcal/mol,58.2 °C
GCGTAGCGAAAGCTTTGC ((..(((....)))..)),-7.28 kcal/mol,42.9 °C
GATCTCTAATGAGATC ((((((....)))))),-46.5 kcal/mol,49.9 °C
GTCTTGGAAACAAGAC ((((((....)))))),-35.3 kcal/mol,54.9 °C
GTCGTCCGAAAGGAAGAC (((.(((....))).))),-33 kcal/mol,55.9 °C
